Data published in ChEMBL document CHEMBL2424625, “Synthesis and structure-activity relationships of novel indazolyl glucocorticoid receptor partial agonists” (Bioorg Med Chem Lett, 2013).
Active and inactive are the calls of the source. No cut-off for these calls is given here.

How the values were obtained:
[1] = target: T1, Glucocorticoid receptor (Homo sapiens) (UniProt P04150); test: Transrepression activity at glucocorticoid receptor in human A549 cells assessed as inhibition of IL1beta-stimulated NFkappaB-dependent E-selectin transcription by luciferase reporter gene assay relative to dexamethasone; assay type: cell-based
T1 sequence (whole entry): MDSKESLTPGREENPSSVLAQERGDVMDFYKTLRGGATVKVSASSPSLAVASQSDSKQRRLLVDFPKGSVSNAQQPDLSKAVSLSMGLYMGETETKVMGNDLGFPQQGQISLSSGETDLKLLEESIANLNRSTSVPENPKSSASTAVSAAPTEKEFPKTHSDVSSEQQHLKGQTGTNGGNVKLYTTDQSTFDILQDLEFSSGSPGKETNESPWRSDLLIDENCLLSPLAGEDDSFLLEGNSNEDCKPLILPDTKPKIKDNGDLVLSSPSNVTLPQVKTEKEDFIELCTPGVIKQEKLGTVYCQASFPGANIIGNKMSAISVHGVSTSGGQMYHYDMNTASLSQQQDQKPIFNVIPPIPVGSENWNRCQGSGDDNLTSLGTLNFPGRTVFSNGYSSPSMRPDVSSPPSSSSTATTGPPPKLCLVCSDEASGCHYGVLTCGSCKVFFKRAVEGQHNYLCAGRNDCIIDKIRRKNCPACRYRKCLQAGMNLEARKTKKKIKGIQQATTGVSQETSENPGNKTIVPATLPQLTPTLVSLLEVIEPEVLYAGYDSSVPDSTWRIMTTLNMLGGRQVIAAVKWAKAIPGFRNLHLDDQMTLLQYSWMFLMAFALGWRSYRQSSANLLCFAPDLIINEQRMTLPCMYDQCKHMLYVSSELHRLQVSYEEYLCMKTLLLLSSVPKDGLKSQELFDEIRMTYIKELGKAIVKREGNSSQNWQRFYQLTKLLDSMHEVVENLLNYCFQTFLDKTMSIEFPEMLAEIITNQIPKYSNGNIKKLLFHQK
Procedure, shortened: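 In A549 lung epithelial cells, NFkB activity was induced with IL-1β (0.5 ng/ml). Inhibition was quantitated as decreased luciferase activity. […] Values are means of two or more experiments in triplicate.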

Glucocorticoid receptor = target: T2, Glucocorticoid receptor (Homo sapiens, UniProt P04150); test: Transrepression activity at glucocorticoid receptor in human A549 cells assessed as inhibition of PMA-stimulated AP1 response element by luciferase reporter gene assay; assay type: cell-based
T2 sequence (P04150 whole entry): T1 sequence (whole entry)

[2] = target: T1, Glucocorticoid receptor (Homo sapiens); test: Partial agonist activity at glucocorticoid receptor (unknown origin) by fluorescence assay
[3] = target: T3, Mineralocorticoid receptor (Homo sapiens, UniProt P08235); test: Agonist activity at mineralocorticoid receptor in human A549 cells by fluorescence assay; assay type: cell-based
T3 sequence (P08235 whole entry): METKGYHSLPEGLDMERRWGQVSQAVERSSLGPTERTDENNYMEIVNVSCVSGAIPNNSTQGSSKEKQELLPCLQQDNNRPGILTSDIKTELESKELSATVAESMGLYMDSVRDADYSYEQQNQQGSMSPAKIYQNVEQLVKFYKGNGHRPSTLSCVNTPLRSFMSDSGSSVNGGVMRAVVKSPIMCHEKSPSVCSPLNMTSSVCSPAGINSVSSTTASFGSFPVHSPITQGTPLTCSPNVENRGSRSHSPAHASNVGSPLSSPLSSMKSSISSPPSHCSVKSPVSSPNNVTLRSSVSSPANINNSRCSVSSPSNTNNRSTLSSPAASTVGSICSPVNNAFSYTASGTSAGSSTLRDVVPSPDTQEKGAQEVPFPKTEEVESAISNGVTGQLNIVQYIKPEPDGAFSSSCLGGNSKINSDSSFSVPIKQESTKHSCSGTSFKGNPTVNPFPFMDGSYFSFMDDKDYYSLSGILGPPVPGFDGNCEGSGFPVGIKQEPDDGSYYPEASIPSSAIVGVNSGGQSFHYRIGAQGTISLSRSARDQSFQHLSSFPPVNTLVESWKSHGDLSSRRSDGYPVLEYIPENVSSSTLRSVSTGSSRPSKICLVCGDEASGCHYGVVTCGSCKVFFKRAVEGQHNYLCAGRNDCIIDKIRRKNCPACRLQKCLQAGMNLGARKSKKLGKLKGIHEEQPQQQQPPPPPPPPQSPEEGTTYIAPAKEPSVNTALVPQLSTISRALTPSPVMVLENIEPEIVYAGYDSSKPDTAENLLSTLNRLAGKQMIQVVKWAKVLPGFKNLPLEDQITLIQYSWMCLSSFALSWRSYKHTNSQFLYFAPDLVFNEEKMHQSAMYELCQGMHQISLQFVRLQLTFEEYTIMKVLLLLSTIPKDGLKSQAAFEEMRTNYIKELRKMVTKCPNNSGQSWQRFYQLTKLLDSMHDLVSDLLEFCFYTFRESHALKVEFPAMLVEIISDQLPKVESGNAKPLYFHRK
Procedure, shortened: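 A549 cells were run in MR agonist mode with aldosterone as positive control. EC50 was reported with % maximal efficacy, as means of duplicate experiments.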

[4] = target: T1, Glucocorticoid receptor (Homo sapiens); test: Transrepression activity at glucocorticoid receptor in human A549 cells assessed as inhibition of PMA-stimulated AP1 response element by luciferase reporter gene assay relative to dexamethasone; assay type: cell-based
Procedure, shortened: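 Transrepression of AP-1 was run in A549 lung epithelial cells. […] Values are means of two or more experiments in triplicate.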

| SMILES | Efficacy [1] [%] | EC50 (Glucocorticoid receptor) [nM] | Activity [2] | IC50 [3] [nM] | Efficacy [4] [%] |
| --- | --- | --- | --- | --- | --- |
| CC(C)(C)NC(=O)NCC(C)(C)[C@@H](c1ccccc1)c1ccc2c(cnn2-c2ccc(F)cc2)c1 | 65 | 57 | Active | > 5000 | 74 |
| CC(C)(CNS(=O)(=O)CC(F)(F)F)[C@@H](c1ccccc1)c1ccc2c(cnn2-c2ccc(F)cc2)c1 | 86 | 20.4 | Active | > 5000 | 74 |
| CC(C)(CNC(=O)CC(F)(F)F)[C@@H](c1ccccc1)c1ccc2c(cnn2-c2ccc(F)cc2)c1 | 90 | 12.4 |  | > 5000 | 91 |
